Source: PubChem (several laboratories)
PP1 inh – PP1-alpha (human) inhibition in PP5 counter-screen. P62136. purified PP1alpha, OMFP fluorescence. inhibition, % at 6.7 µM. actives 0.9% (n = 320,000). AID 2235;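 active means inhibition above the mean inhibition of all tested compounds plus 3 SD, computed separately for each screening campaign, cut at about 15% in these data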
PP5 primary – blocks human protein phosphatase 5 activity; P53041; purified PP5c, OMFP substrate fluorescence; inhibition, % at 6.7 µM; actives 0.18% (n = 320,000); AID 1987;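 active means inhibition above the campaign's mean inhibition across all tested compounds plus 3 SD, cut at about 9.5% in these data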;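 further: 0% = DMSO only and 100% = 100 µM cantharidin control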
Apaf-1 inh – blocks human Apaf-1 apoptosome activity | reconstituted apoptosome caspase-3 activity, DEVD-Rh110 fluorescence | inhibition, % at 20 µM | actives 0.71% (n = 330,000); active means inhibition of at least 40% at 20 µM;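 further: plate controls were DMSO wells for no effect and DEVD-CHO caspase inhibitor wells for full effect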
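System: Apoptosome proteins | Medium: Hepes pH 7.5 with detergent and BSA | Also added: Cytochrome c trigger plus (Z-DEVD)2-Rh110 caspase-3 substrate | Incubation: 30 min compound preincubation, 50 min activation, room temperature | Detection: Rhodamine 110 fluorescence at Ex 480/Em 540 nm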
GSTO1 counter – GSTO1 inhibition, counter-screen for RBBP9 inhibitors; P78417; recombinant GSTO1, activity-based probe fluorescence polarization; inhibition, % at 5.96 µM; actives 1.1% (n = 300,000); AID 1974;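 active means inhibition above the campaign mean inhibition plus 3 SD, cut at about 35% in these data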;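 further: 0% = GSTO1-1 with DMSO and 100% = wells lacking GSTO1-1 enzyme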
Target sequence (P78417 whole entry, looked up): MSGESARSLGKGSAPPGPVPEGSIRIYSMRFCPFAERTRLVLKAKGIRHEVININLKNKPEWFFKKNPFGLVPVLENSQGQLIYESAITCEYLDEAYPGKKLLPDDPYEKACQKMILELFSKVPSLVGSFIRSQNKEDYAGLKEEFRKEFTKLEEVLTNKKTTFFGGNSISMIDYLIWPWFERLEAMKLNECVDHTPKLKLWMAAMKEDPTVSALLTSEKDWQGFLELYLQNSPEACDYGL
TDP2 inh – TDP2 (human) inhibition, absorbance primary screen; inhibition, % at 12.8 µM; O95551; actives 0.34% (n = 370,000); recombinant TDP2, T5PNP hydrolysis, p-nitrophenol absorbance 415 nm;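 active means inhibition above the mean of all tested compounds plus 3 SD, set per campaign, cut at about 25% in these data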;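 further: 0% = DMSO with enzyme and 100% = buffer with substrate but no TDP2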
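Incubation: 2 h at 37 °C; Test system: recombinant human TDP2; Quantity: enzyme 120 nM; Read-out basis: percent inhibition; Medium: 50 mM Tris-HCl pH 7.5 with Mg2+, KCl, DTT, BSA; Repeats: single replicate; Compound: 12.8 µM single point, 1% DMSO; Signal: epi absorbance; Reagent: 5 mM T5PNP chromogenic substrate; Benchmarks: no-enzyme high, DMSO-plus-enzyme low.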
* = called active by the depositor; . = not tested or not shown. Sampled rows, rich in hits. Any-hit rate of the full collection: about 2.1%.

SMILES | PP1 inh | PP5 primary | Apaf-1 inh | GSTO1 counter | TDP2 inh
CCOC(=O)[C@]12CCCCC/C=C\1N(CCc1ccc(Cl)cc1)C(=O)[C@H]2CC(=O)NCCCN1CCCC1=O | . | . | . | . | 9
COc1ccc(NC(=O)COc2ccc(/C=C/c3cc[n+](C)cc3)cc2OC)cc1 | 0 | 4 | 1 | 4 | 9
c1ccc(-c2oc3ncnc(NCCCn4ccnc4)c3c2-c2ccccc2)cc1 | 14 | 5 | 31 | 37* | .
C=CCn1c(=O)c2ccccc2n2c(SCC(=O)c3ccccc3)nnc12 | -1 | 1 | 9 | 36* | -9
CCOC(=O)[C@@]12CCCC=C1N(CCc1ccc(Cl)cc1)C(=O)[C@H]2CC(=O)N1CCC(c2ccccc2)CC1 | . | . | . | . | -5
COc1ccccc1CNS(=O)(=O)c1ccc(-c2cc(C)no2)cc1 | -1 | 3 | 45* | 6 | 1
CC1=NN(c2ccccc2)C(=O)/C1=C\c1ccc(Oc2ccc([N+](=O)[O-])cc2[N+](=O)[O-])cc1 | 3 | 9 | 92* | 77* | 78*
CCC[C@H]1[C@@H](OC(=O)N2CCCC2)CC[C@@]23CCCN2C(=O)CCC[C@@H]13 | . | . | . | . | -2
CCc1ccc(-n2nc3cc(C)c(N)cc3n2)cc1 | 1 | 0 | 32 | 36* | -7
CCCCOCCCNC(=O)C[C@H]1C[C@@]2(C(=O)OC)C(=C[C@H](C3CCCC3)O[C@@H]2C)N(Cc2ccco2)C1=O | . | . | . | . | -6
CSc1nc(N)nc(SCC(=O)c2ccccc2)c1C#N | 2 | 3 | 0 | 10 | -4
CCOC(=O)c1c(C)[nH]c(C(=O)CSc2nnc(Nc3ccccc3F)s2)c1C | 17* | 3 | 2 | 0 | -3
O=C(Cn1nc(-c2ccccc2Cl)ccc1=O)Nc1ccccc1-c1ccccc1 | -4 | -2 | 56* | 8 | -22
O=C(N/N=C/c1cc(Cl)c(O)c(Cl)c1)c1cc2c(ccc3ccccc32)o1 | 11 | 4 | 14 | 37* | 13
CC(=O)C1=C(C)NC(SCC(=O)c2ccc(-c3ccccc3)cc2)=C(C#N)C1c1cccnc1 (centres undefined) | 27* | 0 | 1 | 7 | .
CCN(CC)c1ccc(/C=N/NC(=O)Cc2cccs2)c(O)c1 | 16* | 5 | . | -2 | -9
Cc1ccc(N2C(=O)CS/C2=C(\C(Cl)=C(Cl)Cl)[N+](=O)[O-])cc1 | 2 | 0 | -12 | 54* | -7
Cc1cccc(N2CCN(C(=O)c3ccc4c(c3)c(C)c(C)n4C)CC2C)c1 (centres undefined) | 5 | 4 | 18 | 5 | -9
COC(=O)c1sc2ccccc2c1NC(=O)c1ccc(S(=O)(=O)N2CCCC(C)C2)cc1 (centres undefined) | -1 | 1 | 18 | 3 | 8
COc1ccc(CC(=O)Nc2cccc(Cl)c2C)cc1S(=O)(=O)N1CCOCC1 | -3 | 2 | 2 | . | 3
Nc1nc2c(ncn2[C@@H]2O[C@H](C(=O)NCCCN3CCCC3=O)[C@@H](O)[C@H]2O)c(=O)[nH]1 | . | . | . | . | 1
CN(C)C(=O)c1ccc(NC(=O)c2cccnc2)cc1 | -5 | 0 | 7 | 6 | -4
O=C(/C=C/c1ccco1)NC(=S)Nc1ccc(N2CCCC2)cc1 | 9 | 1 | 11 | 50* | 2
CC(C)c1ccc(S(=O)(=O)Nc2ccc(-n3cnnn3)cc2)cc1 | . | . | 8 | . | -13
CN1CCN(Cc2cc(COCc3ccccc3)c3cccnc3c2O)CC1 | 22* | -1 | 5 | -5 | -9
SMILES | PP1 inh | PP5 primary | Apaf-1 inh | GSTO1 counter | TDP2 inh
OC(c1ccccc1)(c1ccccc1)C1CCN(CCCOc2ccc(-c3cccnc3)cc2)CC1 | . | . | . | . | 4
COc1ccc(C(C)(O)c2nc(-c3ccc(OC)nc3)cs2)cc1 (centres undefined) | . | . | . | . | 4
COc1ccc2c(c1)OC(O)(C(F)(F)F)CC2=O (centres undefined) | -3 | 1 | -12 | 36* | 2
O=C1C=CC(=O)c2c(O)c(CO)c(CO)c(O)c21 | . | . | . | . | 28*
COC(=O)[C@]12C[C@H](CC(=O)NCc3ccc(OC)c(OC)c3)C(=O)N(Cc3ccco3)C1=C[C@H](COCc1ccccc1)O[C@@H]2C | . | . | . | . | 2
COc1ccc(C)cc1NC(=O)CN(Cc1nnc(-c2ccc(Cl)cc2)o1)C1CCCC1 | 16* | 3 | 33 | 30 | -2
